Experimental data from different studies.
Protocols differ between the studies behind these lines.
Read-out: metabolic stability

SMILES	test system	setting	quantity	value
CN1CCN(c2ccc(-c3ccc4nncc(Nc5ccc(OC(F)(F)F)cc5)c4c3)cc2)CC1	rat, hepatocytes		hepatocyte CLint	14 µL/min/10⁶ cells
Cc1nnc(-c2ccc3ccn(CC(=O)Nc4ccccc4Cl)c3c2)o1	rat, hepatocytes		hepatocyte CLint	> 92 µL/min/10⁶ cells
CCOCC(=O)N1CCC[C@H](C(=O)NCc2nc(-c3ccc(C#N)nc3)cs2)C1	male Sprague-Dawley rat, hepatocytes	0.5 µM	scaled CLint	17 mL/min/kg
C[C@]1(O)CCCN(c2nc(Nc3ccc(S(=O)(=O)N[C@H]4CC[C@H](CN5CCN(c6ccc(C7CCC(=O)NC7=O)cc6F)CC5)CC4)cc3F)ncc2C(F)(F)F)C1 (stereo partly shown)	rat, liver microsomes	1 µM	scaled CLint	< 21 mL/min/kg
CCONC(=O)N1CCC[C@H](C(=O)NCc2nc(-c3ccc(C#N)cc3)cs2)C1	male Sprague-Dawley rat, hepatocytes	0.5 µM	scaled CLint	41 mL/min/kg
Cc1cc(S(=O)(=O)NC2CC(N3CCN(CC4CCN(c5cccc6c5n(C)c(=O)n6C5CCC(=O)NC5=O)CC4)CC3)C2)ccc1Nc1ncc(C(F)(F)F)c(N2CCC[C@](C)(O)C2)n1 (stereo partly shown)	rat, liver microsomes	1 µM	scaled CLint	< 21 mL/min/kg
Cc1ccc(Oc2ccc(NC(=O)CN(C)c3ccccc3N3CCCC3=O)cc2)cc1	rat, hepatocytes		hepatocyte CLint	> 92 µL/min/10⁶ cells
Cc1ccc(-c2csc(CNC(=O)[C@H]3CCCN(C(=O)COCCF)[C@H]3C)n2)cn1	male Sprague-Dawley rat, liver microsomes	0.5 µM	microsomal CLint	31 µL/min/mg
CC(C)N(c1ccc(Cl)c(F)c1)c1ccc(NC(=O)CN(C)c2ccccc2N2CCCC2=O)cn1	rat, hepatocytes		hepatocyte CLint	62 µL/min/10⁶ cells
N#Cc1ccc(C[C@H](Nc2ncc(-c3ccc(F)cc3)o2)C(=O)N2CCc3ccccc32)cc1	rat, liver microsomes	10 µM, pH 7.4	microsomal CLint	16.1 µL/min/mg
CCN(c1ccc(C)cc1)c1ccc(NC(=O)CN(C)c2ccccc2N2CCCC2=O)cn1	rat, hepatocytes		hepatocyte CLint	> 92 µL/min/10⁶ cells
Cc1cc(S(=O)(=O)N[C@]2(C)C[C@@H](N3CCN(CC4CCN(c5ccc6c(c5F)n(C)c(=O)n6C5CCC(=O)NC5=O)CC4)CC3)C2)ccc1Nc1ncc(C(F)(F)F)c(N2CCC[C@](C)(O)C2)n1 (stereo partly shown)	rat, liver microsomes	1 µM	scaled CLint	< 21 mL/min/kg
CCONC(=O)N1CCC[C@H](C(=O)NCc2nc(-c3ccccc3)cs2)C1	male Sprague-Dawley rat, liver microsomes	0.5 µM	microsomal CLint	31 µL/min/mg
Cc1ccc(N(C)c2ccc(NC(=O)CN(C)c3cccnc3N3CCCC3=O)cc2)cc1	rat, hepatocytes		hepatocyte CLint	> 92 µL/min/10⁶ cells
Cc1[nH]c(C)c(S(=O)(=O)Nc2ccc(C(F)(F)F)c(Cl)c2)c1C(=O)N1CCC(F)(F)C1	rat, liver microsomes		microsomal CLint	87 µL/min/mg
C[C@H]1CN(CC2CCN(c3ccc(C4CCC(=O)NC4=O)cc3F)CC2)CC[C@H]1NS(=O)(=O)c1ccc(Nc2ncc(C(F)(F)F)c(N3CCC[C@](C)(O)C3)n2)c(F)c1 (stereo partly shown)	rat, liver microsomes	1 µM	scaled CLint	45 mL/min/kg

SMILES	test system	setting	quantity	value
CONC(=O)N1CCC[C@H](C(=O)NCc2nc(-c3ccccc3)cs2)C1	male Sprague-Dawley rat, liver microsomes	0.5 µM	microsomal CLint	18 µL/min/mg
N#Cc1ccc(C[C@H](NC(=O)c2cc3ccc(F)cc3[nH]2)C(=O)N2CCc3ccccc32)cc1	rat, liver microsomes	10 µM, pH 7.4	microsomal CLint	6.6 µL/min/mg
O=C(NCc1nc(-c2ccc(C(F)(F)F)cc2)cs1)[C@H]1CCCN(C(=O)COCCN2CCCC2)C1	male Sprague-Dawley rat, liver microsomes	0.5 µM	microsomal CLint	34 µL/min/mg
CNS(=O)(=O)c1ccc(Nc2ncc(C(F)(F)F)c([C@H]3CC[C@](C)(O)CC3)n2)c(C)c1	rat, liver microsomes	1 µM	scaled CLint	30 mL/min/kg
Cc1ccc(C(C)(C)c2ccc(NC(=O)CN(C)c3ccccc3N3CCCC3=O)cc2)cc1	rat, hepatocytes		hepatocyte CLint	63 µL/min/10⁶ cells
Cc1cc(S(=O)(=O)N[C@H]2C[C@H](CN3CCN(c4ccc(C5CCC(=O)NC5=O)c(Cl)c4)CC3)C2)ccc1Nc1ncc(C(F)(F)F)c(N2CCC[C@](C)(O)C2)n1 (stereo partly shown)	rat, liver microsomes	1 µM	scaled CLint	36 mL/min/kg
Cc1ccc(N(C)c2ccc(NC(=O)CN(C)c3ccccc3N3CCCC3=O)cc2)cc1	rat, hepatocytes		hepatocyte CLint	> 92 µL/min/10⁶ cells
N#Cc1ccc(-c2csc(CNC(=O)[C@H]3CCCN(C(=O)COC4CC4)C3)n2)cc1	male Sprague-Dawley rat, liver microsomes	0.5 µM	microsomal CLint	100 µL/min/mg
Cc1ccc(Nc2cnnc3ccc(-c4ccc(N5CCCN(C)CC5)cc4)cc23)cn1	rat, hepatocytes		hepatocyte CLint	10 µL/min/10⁶ cells
NCCCOCC(=O)N1CCC[C@H](C(=O)NCc2nc(-c3ccc(C4CC4)cc3)cs2)C1	male Sprague-Dawley rat, liver microsomes	0.5 µM	microsomal CLint	15 µL/min/mg
Cc1ccc(N(c2ccc(NC(=O)CN(C)c3ccccc3N3CCCC3=O)cn2)C(C)C)cc1	rat, hepatocytes		hepatocyte CLint	86 µL/min/10⁶ cells
Cc1cc(S(=O)(=O)NC2CC(N3CCN(CC4CCN(c5cccc6c5n(C)c(=O)n6C5CCC(=O)NC5=O)CC4)C4(CC4)C3)C2)ccc1Nc1ncc(C(F)(F)F)c(N2CCC[C@](C)(O)C2)n1 (stereo partly shown)	rat, liver microsomes	1 µM	scaled CLint	< 21 mL/min/kg
CN(CC(=O)Nc1ccc(N(C)c2ccc(Cl)c(F)c2)cc1)c1ccccc1N1CCCC1=O	rat, hepatocytes		hepatocyte CLint	79 µL/min/10⁶ cells
Cc1cc(S(=O)(=O)N[C@H]2CC[C@H](N3CCN(CC4CCN(c5cccc6c5n(C)c(=O)n6C5CCC(=O)NC5=O)CC4)CC3)CC2)ccc1Nc1ncc(C(F)(F)F)c(N2CCC[C@](C)(O)C2)n1 (stereo partly shown)	rat, liver microsomes	1 µM	scaled CLint	< 21 mL/min/kg
N#Cc1ccc(C[C@H](Nc2nnc(-c3cccc(F)c3)s2)C(=O)N2CCc3ccccc32)cc1	rat, liver microsomes	10 µM, pH 7.4	microsomal CLint	14.7 µL/min/mg
